{"source": "paper PMC11520665", "about": "(Critical Care, 2024)", "key": {"[1]": {"conditions": "cited from earlier work"}, "[2]": {"experiment": "Safety: treatment-emergent adverse events", "type": "in vivo, patients (adults)", "conditions": "safety population", "procedure,_shortened": "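Post-hoc pooled data from two randomised, double-blind, double-dummy trials. The safety population was adults in the ICU at randomisation who received ≥1 dose. Dosing was IV test compound weekly (400 mg Day 1, 200 mg Day 8, optional later 200 mg) or IV comparator echinocandin daily (70 mg Day 1, then 50 mg/day). TEAEs ran from dosing to follow-up, coded MedDRA 23.0, graded mild/moderate/severe, and summarised descriptively.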"}, "[3]": {"conditions": "ICU at randomisation, n=46 rezafungin, n=67 caspofungin"}, "[4]": {"conditions": "ICU at randomisation, number of events per severity"}}, "note": "Numbered stars: 1 amine (or outer) side, 2 acyl side, 3 side chain; on linkers, the order of the positions; unused ones are H or OH. Bridge positions count the residues as written; N and C are the ends. Square brackets hold non-standard residues; d marks the D form. Peptide text beside a SMILES is read from it. * marks the point of attachment. Orn(4R-OH,5R-OCH2CH2NMe3+) = C[N+](C)(C)CCO[C@@H](N[*:3])[C@H](O)C[C@H](N[*:1])C(=O)[*:2]; pTerphenylCO(4''-OnC5H11) = CCCCCOc1ccc(-c2ccc(-c3ccc(C(=O)*)cc3)cc2)cc1; hTyr(3S-OH,4S-OH) = N[C@H](C(=O)O)[C@H](O)[C@@H](O)c1ccc(O)cc1; Pro(3S-OH,4S-Me) = C[C@H]1CN[C@H](C(=O)O)[C@H]1O; Hyp = O=C(O)[C@@H]1C[C@@H](O)CN1"}
{"smiles": "CCCCCOc1ccc(-c2ccc(-c3ccc(C(=O)N[C@H]4C[C@@H](O)[C@@H](OCC[N+](C)(C)C)NC(=O)[C@@H]5[C@@H](O)[C@@H](C)CN5C(=O)[C@H]([C@@H](C)O)NC(=O)[C@H]([C@H](O)[C@@H](O)c5ccc(O)cc5)NC(=O)[C@@H]5C[C@@H](O)CN5C(=O)[C@H]([C@@H](C)O)NC4=O)cc3)cc2)cc1", "note": "[Rezafungin] ({pTerphenylCO(4''-OnC5H11)}-[Orn(4R-OH,5R-OCH2CH2NMe3+)]T[Hyp][hTyr(3S-OH,4S-OH)]T[Pro(3S-OH,4S-Me)]; lactam 1-C)", "values": [{"measurement": "half-life", "setting": "[1]", "value": "120 to 140", "unit": "h"}, {"measurement": "TEAE: Abdominal abscess, patients", "setting": "[2]; [3]", "value": "1 (2.2) n (%)"}, {"measurement": "TEAE: Abdominal pain, patients", "setting": "[2]; [3]", "value": "4 (8.7) n (%)"}, {"measurement": "TEAE: Acidosis, patients", "setting": "[2]; [3]", "value": "1 (2.2) n (%)"}, {"measurement": "TEAE: Acute kidney injury, patients", "setting": "[2]; [3]", "value": "1 (2.2) n (%)"}, {"measurement": "TEAE: Anaemia, patients", "setting": "[2]; [3]", "value": "7 (15.2) n (%)"}, {"measurement": "TEAE: Atrial fibrillation, patients", "setting": "[2]; [3]", "value": "3 (6.5) n (%)"}, {"measurement": "TEAE: Bradycardia, patients", "setting": "[2]; [3]", "value": "1 (2.2) n (%)"}, {"measurement": "TEAE: Constipation, patients", "setting": "[2]; [3]", "value": "2 (4.3) n (%)"}, {"measurement": "TEAE: Decubitus ulcer, patients", "setting": "[2]; [3]", "value": "3 (6.5) n (%)"}, {"measurement": "TEAE: Deep vein thrombosis, patients", "setting": "[2]; [3]", "value": "1 (2.2) n (%)"}, {"measurement": "TEAE: Diarrhoea, patients", "setting": "[2]; [3]", "value": "7 (15.2) n (%)"}, {"measurement": "TEAE: Dyspnoea, patients", "setting": "[2]; [3]", "value": "0 (0) n (%)"}, {"measurement": "TEAE: Fluid overload, patients", "setting": "[2]; [3]", "value": "4 (8.7) n (%)"}, {"measurement": "TEAE: Hyperkalaemia, patients", "setting": "[2]; [3]", "value": "2 (4.3) n (%)"}, {"measurement": "TEAE: Hypertension, patients", "setting": "[2]; [3]", "value": "3 (6.5) n (%)"}, {"measurement": "TEAE: Hypokalaemia, patients", "setting": "[2]; [3]", "value": "4 (8.7) n (%)"}, {"measurement": "TEAE: Hypotension, patients", "setting": "[2]; [3]", "value": "3 (6.5) n (%)"}, {"measurement": "TEAE: Insomnia, patients", "setting": "[2]; [3]", "value": "4 (8.7) n (%)"}, {"measurement": "TEAE: Multiple organ dysfunction syndrome, patients", "setting": "[2]; [3]", "value": "3 (6.5) n (%)"}, {"measurement": "TEAE: Nausea, patients", "setting": "[2]; [3]", "value": "4 (8.7) n (%)"}, {"measurement": "TEAE: Peripheral oedema, patients", "setting": "[2]; [3]", "value": "3 (6.5) n (%)"}, {"measurement": "TEAE: Pleural effusion, patients", "setting": "[2]; [3]", "value": "0 (0) n (%)"}, {"measurement": "TEAE: Pneumonia, patients", "setting": "[2]; [3]", "value": "3 (6.5) n (%)"}, {"measurement": "TEAE: Pneumothorax, patients", "setting": "[2]; [3]", "value": "0 (0) n (%)"}, {"measurement": "TEAE: Pyrexia, patients", "setting": "[2]; [3]", "value": "2 (4.3) n (%)"}, {"measurement": "TEAE: Respiratory failure, patients", "setting": "[2]; [3]", "value": "0 (0) n (%)"}, {"measurement": "TEAE: Sepsis, patients", "setting": "[2]; [3]", "value": "5 (10.9) n (%)"}, {"measurement": "TEAE: Septic shock, patients", "setting": "[2]; [3]", "value": "6 (13.0) n (%)"}, {"measurement": "TEAE: Vomiting, patients", "setting": "[2]; [3]", "value": "7 (15.2) n (%)"}, {"measurement": "≥ 1 TEAE", "setting": "[2]; [3]", "value": "41 (89.1) n (%)"}, {"measurement": "≥ 1 TEAE leading to study/drug discontinuation", "setting": "[2]; [3]", "value": "8 (17.4) n (%)"}, {"measurement": "≥ 1 serious TEAE", "setting": "[2]; [3]", "value": "28 (60.9) n (%)"}, {"measurement": "≥ 1 study drug-related TEAE", "setting": "[2]; [3]", "value": "4 (8.7) n (%)"}, {"measurement": "≥ 1 study drug-related TEAE leading to study/drug discontinuation", "setting": "[2]; [3]", "value": "0 (0) n (%)"}, {"measurement": "≥ 1 study drug-related serious TEAE", "setting": "[2]; [3]", "value": "1 (2.2) n (%)"}, {"measurement": "TEAE: Abdominal abscess, event severity (n): mild/moderate/severe", "setting": "[2]; [4]", "value": "0/1/0"}, {"measurement": "TEAE: Abdominal pain, event severity (n): mild/moderate/severe", "setting": "[2]; [4]", "value": "1/2/1"}, {"measurement": "TEAE: Acidosis, event severity (n): mild/moderate/severe", "setting": "[2]; [4]", "value": "1/1/0"}, {"measurement": "TEAE: Acute kidney injury, event severity (n): mild/moderate/severe", "setting": "[2]; [4]", "value": "1/1/0"}, {"measurement": "TEAE: Anaemia, event severity (n): mild/moderate/severe", "setting": "[2]; [4]", "value": "2/4/1"}, {"measurement": "TEAE: Atrial fibrillation, event severity (n): mild/moderate/severe", "setting": "[2]; [4]", "value": "1/2/0"}, {"measurement": "TEAE: Bradycardia, event severity (n): mild/moderate/severe", "setting": "[2]; [4]", "value": "0/1/0"}, {"measurement": "TEAE: Constipation, event severity (n): mild/moderate/severe", "setting": "[2]; [4]", "value": "2/0/0"}, {"measurement": "TEAE: Decubitus ulcer, event severity (n): mild/moderate/severe", "setting": "[2]; [4]", "value": "2/1/0"}, {"measurement": "TEAE: Deep vein thrombosis, event severity (n): mild/moderate/severe", "setting": "[2]; [4]", "value": "1/0/0"}, {"measurement": "TEAE: Diarrhoea, event severity (n): mild/moderate/severe", "setting": "[2]; [4]", "value": "6/1/0"}, {"measurement": "TEAE: Dyspnoea, event severity (n): mild/moderate/severe", "setting": "[2]; [4]", "value": "0/0/0"}, {"measurement": "TEAE: Fluid overload, event severity (n): mild/moderate/severe", "setting": "[2]; [4]", "value": "0/3/1"}, {"measurement": "TEAE: Hyperkalaemia, event severity (n): mild/moderate/severe", "setting": "[2]; [4]", "value": "2/0/0"}, {"measurement": "TEAE: Hypertension, event severity (n): mild/moderate/severe", "setting": "[2]; [4]", "value": "2/1/0"}, {"measurement": "TEAE: Hypokalaemia, event severity (n): mild/moderate/severe", "setting": "[2]; [4]", "value": "3/1/0"}, {"measurement": "TEAE: Hypotension, event severity (n): mild/moderate/severe", "setting": "[2]; [4]", "value": "2/1/0"}, {"measurement": "TEAE: Insomnia, event severity (n): mild/moderate/severe", "setting": "[2]; [4]", "value": "3/1/0"}, {"measurement": "TEAE: Multiple organ dysfunction syndrome, event severity (n): mild/moderate/severe", "setting": "[2]; [4]", "value": "0/0/3"}, {"measurement": "TEAE: Nausea, event severity (n): mild/moderate/severe", "setting": "[2]; [4]", "value": "0/4/0"}, {"measurement": "TEAE: Peripheral oedema, event severity (n): mild/moderate/severe", "setting": "[2]; [4]", "value": "3/0/0"}, {"measurement": "TEAE: Pleural effusion, event severity (n): mild/moderate/severe", "setting": "[2]; [4]", "value": "0/0/0"}, {"measurement": "TEAE: Pneumonia, event severity (n): mild/moderate/severe", "setting": "[2]; [4]", "value": "0/0/3"}, {"measurement": "TEAE: Pneumothorax, event severity (n): mild/moderate/severe", "setting": "[2]; [4]", "value": "0/0/0"}, {"measurement": "TEAE: Pyrexia, event severity (n): mild/moderate/severe", "setting": "[2]; [4]", "value": "1/1/0"}, {"measurement": "TEAE: Respiratory failure, event severity (n): mild/moderate/severe", "setting": "[2]; [4]", "value": "0/0/0"}, {"measurement": "TEAE: Sepsis, event severity (n): mild/moderate/severe", "setting": "[2]; [4]", "value": "3/2/1"}, {"measurement": "TEAE: Septic shock, event severity (n): mild/moderate/severe", "setting": "[2]; [4]", "value": "0/1/5"}, {"measurement": "TEAE: Vomiting, event severity (n): mild/moderate/severe", "setting": "[2]; [4]", "value": "4/4/0"}, {"measurement": "Study drug-related serious TEAEs, events", "setting": "[2]; each event n = 1", "value": "infusion-related reaction"}]}
